Source: article PMC2804977 (Biochemical and biophysical research communications, 2009)

Assays:
15F3 of Fn [1] = molecular target: T1, 15F3 of Fn (Rattus norvegicus, UniProt P04937); assay: Intrinsic Trp fluorescence quenching titration of 15F3; format: binding
T1 sequence (P04937 2193-2286 limits assumed): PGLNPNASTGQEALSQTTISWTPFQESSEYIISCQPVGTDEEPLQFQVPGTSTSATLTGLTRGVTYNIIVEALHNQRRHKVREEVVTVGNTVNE
In short: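 Titration of the rat Fn 15th type III module (1 μM) with varied test peptide concentrations; intrinsic Trp emission spectra recorded after 5 min. Intensity at 350 nm was fitted to derive KD. Data were corrected for dilution and inner-filter effect.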

15F3 of Fn [2] = molecular target: T1, 15F3 of Fn; assay: Stopped-flow binding kinetics with 15F3; conditions: 25 °C
In short: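 Rat Fn 15th type III module (1 μM) in PBS was rapidly mixed with test peptide (25–400 μM, at least 25-fold excess for pseudo-first-order conditions). Trp emission above 320 nm (295 nm excitation, 320 nm cut-off filter) was recorded at 25 °C, 1000 points per trace. Averaged traces were fitted single-exponentially for kobs; kobs versus peptide concentration gave kon and koff. Three experiments were averaged.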

Substance: LIPAD
- affinity for 15F3 (15F3 of Fn [1]): moderate affinity
- binding kinetics to 15F3 (15F3 of Fn [2]): slow binding kinetics
